{
  "source": "ChEMBL document CHEMBL2057105",
  "about": "“Effect of substitution at N″-position of N'-hydroxy-N-amino guanidines on tumor cell growth” (Bioorg Med Chem Lett, 2012)",
  "data": [
    {"test_system": "HL-60", "test": "Cytotoxicity against human HL60 cells after 72 hrs by trypan blue assay", "assay_type": "functional, cell-based", "settings": "HL-60, 72 h", "method_in_brief": "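HL-60 cells in log phase, grown in RPMI 1640 with 10% heat-inactivated FCS, 1% L-glutamine and 1% penicillin–streptomycin (37 °C, 5% CO₂), seeded at 0.1 × 10^6/mL in flasks and exposed to increasing compound concentrations for 72 h at 37 °C. Viable cells counted electronically after trypan blue staining; IC50 as 50% growth inhibition; means SD of at least three experiments.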", "units": {"IC50": "µM"}, "values": [
      {"smiles": "ON/C(=N\\CCc1ccccc1)N/N=C/c1c2ccccc2cc2ccccc12", "IC50": 19.6},
      {"smiles": "CC/N=C(/NO)N/N=C/c1c2ccccc2cc2ccccc12", "IC50": 22.6},
      {"smiles": "ON/C(=N\\Cc1ccccc1)N/N=C/c1c2ccccc2cc2ccccc12", "IC50": 19.3},
      {"smiles": "CCCC/N=C(\\NO)N/N=C/c1c2ccccc2cc2ccccc12", "IC50": 21.1},
      {"smiles": "CC(C)/N=C(/NO)N/N=C/c1c2ccccc2cc2ccccc12", "IC50": 29.8},
      {"smiles": "O=C(N/C(=N/O)N/N=C/c1c2ccccc2cc2ccccc12)c1ccc([N+](=O)[O-])cc1", "IC50": 10},
      {"smiles": "CCC/N=C(/NO)N/N=C/c1c2ccccc2cc2ccccc12", "IC50": 24.9},
      {"smiles": "ON/C(=N\\C1CCCCC1)N/N=C/c1c2ccccc2cc2ccccc12", "IC50": 21.1},
      {"smiles": "CC(=O)N/C(=N/O)N/N=C/c1c2ccccc2cc2ccccc12", "IC50": 20},
      {"smiles": "O=C(N/C(=N/O)N/N=C/c1c2ccccc2cc2ccccc12)c1cc([N+](=O)[O-])cc([N+](=O)[O-])c1", "IC50": 8},
      {"smiles": "C/N=C(/NO)N/N=C/c1c2ccccc2cc2ccccc12", "IC50": 32.9}
    ]}
  ]
}
